Published values gathered from unrelated publications.
Each line is one published result; the experiments were not run side by side.
Target: Glycogen synthase kinase-3 alpha (GSK3A, Homo sapiens, UniProt P49840)

SMILES	observed	method	tested at	remaining binding
COc1cnc(Nc2cccc(S(N)(=O)=O)c2)nc1N1CCN(c2ccccc2)CC1	binding	competition with immobilised ligand	1 µM	99%
COc1ccc2c(c1)O[C@@H](c1ccc(OC)c(OC)c1)C[C@H]2NC(=O)C1(c2ccc3c(c2)OC(F)(F)O3)CC1	cell-free assay	competition with immobilised ligand	1 µM	100%
C[C@@H](c1ccc(-n2cnc3c(N)ncnc32)cc1)N1CCc2nn(C)c(Cc3ccccc3)c2C1=O	binding	competition with immobilised ligand	0.1 µM	72%
Nc1ncc2c(n1)-c1c([nH]c3ccc(C#CC4CC4)cc13)CCCC2	binding	competition with immobilised ligand	1 µM	57%
Cc1cnc(Nc2ccc(C(=O)N3CCC(N4CCCC4)CC3)cc2)nc1-c1cc2ccccc2s1	binding	competition with immobilised ligand	1 µM	43%
FC(F)(F)Oc1cccc(-c2cnc3ccc(-c4ccncc4)nn23)c1	cell-free assay	competition with immobilised ligand	5 µM	44%
O=C(NCCCN1CCOCC1)c1ccc(Nc2ncc(Cl)c(-c3ccc(Cl)s3)n2)cc1	binding	competition with immobilised ligand	1 µM	43%
Cc1cnn2ncc(-c3ccnc(N(C)C)n3)c2c1	binding		1 µM	96%
CN(C)C(=O)Cn1cc(-c2nc([C@@](C)(c3ccc(-c4cnc(N)nc4)cc3)C3CC3)no2)cn1	cell-free assay	competition with immobilised ligand	1 µM	100%
C[C@@H]1CCN(c2nccc(-c3cnn4ncccc34)n2)C1	binding		1 µM	80%
CC(C)(O)c1cncc(-c2nc3ccc(F)cc3n2C2CC2)c1	cell-free assay	competition with immobilised ligand	1 µM	100%
N[C@@H]1CCN(c2nccc(-c3cnn4ncccc34)n2)C1	binding		1 µM	100%
COc1ccc2c(O[C@@H]3C[C@H]4C(=O)N[C@]5(C(=O)O)CC5/C=C\CCCCC[C@H](NC(=O)OC5CCCC5)C(=O)N4C3)cc(-c3csc(NC(=O)C(C)C)n3)nc2c1C (some centres unmarked)	cell-free assay	competition with immobilised ligand	1 µM	100%
c1cnn2ncc(-c3ccnc(N4CCC45COC5)n3)c2c1	binding		1 µM	100%
O=C(NC[C@@H]1[C@H]2CN(C(=O)OCc3cc(C(F)(F)F)cc(C(F)(F)F)c3)C[C@@H]12)c1ccc2[nH]nnc2c1	cell-free assay	competition with immobilised ligand	1 µM	99%
O=C(c1ccc(Nc2ncc(Cl)c(-c3ccc(Cl)s3)n2)cc1)N1CCC(N2CCCC2)CC1	binding	competition with immobilised ligand	1 µM	22%
COc1ccnn2ncc(-c3ccnc(N(C)C)n3)c12	binding		1 µM	96%
O=C(Nc1c[nH]nc1C(=O)NC1CCNCC1)c1cc(F)cc(F)c1	binding	competition with immobilised ligand	1 µM	14%
CC1CCCN1c1nccc(-c2cnn3ncccc23)n1 (centres unmarked)	binding		1 µM	94%
COCCOc1nc(-c2ccc(Cl)nc2)nc2c1CN(C(=O)c1ncn3ccccc13)CC2	cell-free assay	competition with immobilised ligand	0.1 µM	100%
